In ChEMBL document CHEMBL2203013, “Strategy for Imidazotetrazine Prodrugs with Anticancer Activity Independent of MGMT and MMR” (ACS Med Chem Lett, 2012):
Calls of active or inactive are those of the source. The calls are words filed in the database; no cut-off is given here.

Tests used:
[1] = tested on: Nucleic Acid; test: Binding affinity to Escherichia coli pBR322 DNA assessed as guanine-N7 alkylation on GC-rich region after 2 hrs by piperidine cleavage assay; format: nucleic-acid assay
[2] = tested on: A2780/CP70; test: (§1) Cytotoxicity against MMR-deficient human A2780/CP70 cells after 5 days by MTT assay in presence of 10 uM MGMT inactivator Patrin2; format: functional, cell-based
[3] = tested on: A2780; test: Cytotoxicity against human A2780 cells after 5 days by MTT assay; format: functional, cell-based
[4] = tested on: A549; test: Cytotoxicity against human A549 cells after 5 days by MTT assay; format: functional, cell-based; conditions: for IC50: A549, 120 h
[5] = tested on: HT-29; test: Cytotoxicity against human HT-29 cells after 5 days by MTT assay; format: functional, cell-based; conditions: for IC50: HT-29, 120 h
[6] = tested on: A2780; test: Cytotoxicity against human A2780 cells after 5 days by MTT assay in presence of 10 uM MGMT inactivator Patrin2; format: functional, cell-based
[7] = tested on: Nucleic Acid; test: Induction of Escherichia coli pBR322 DNA alkylation assessed as formation of covalent DNA adducts after 2 hrs by Taq polymerase DNA stop assay; format: nucleic-acid assay
[8] = tested on: U-251; test: Cytotoxicity against human U251 cells after 5 days by MTT assay; format: functional, cell-based; conditions: for IC50: U-251, 120 h
[9] = tested on: HCT-116; test: Cytotoxicity against human HCT116 cells after 5 days by MTT assay; format: functional, cell-based; conditions: for IC50: HCT-116, 120 h
[10] = tested on: A2780/CP70; test: Cytotoxicity against MMR-deficient human A2780/CP70 cells after 5 days by MTT assay; format: functional, cell-based
[11] = tested on: DLD-1; test: Cytotoxicity against human DLD1 cells after 5 days by MTT assay; format: functional, cell-based; conditions: for IC50: DLD-1, 120 h
[12] = tested on: PANC-1; test: Cytotoxicity against human PANC1 cells after 5 days by MTT assay; format: functional, cell-based; conditions: for IC50: PANC-1, 120 h
[13] = Prodrug conversion in citrate-phosphate buffer at pH 8 assessed as half life of compound; format: physicochemical
How it was run: (§2)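 Hydrolysis in citrate-phosphate buffers at 37 °C, followed by UV absorbance at 330 nm (loss of imidazotetrazine). k′ is a pseudo-first-order rate constant (×10–5 s–1), mean ± SD of three independent determinations; t1/2 given in hours.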

[14] = Prodrug conversion in citrate-phosphate buffer at pH 7.4 assessed as pseudo-first-order rate constant; format: physicochemical; how it was run: as §2
[15] = tested on: A2780; test: Ratio of IC50 for human A2780 cells to IC50 for MMR-deficient human A2780/CP70 cells in presence of 10 uM MGMT inactivator Patrin2; format: functional
[16] = Prodrug conversion in citrate-phosphate buffer at pH 8 assessed as pseudo-first-order rate constant; format: physicochemical; how it was run: as §2
[17] = Prodrug conversion in citrate-phosphate buffer at pH 7.4 assessed as half life of compound; format: physicochemical; how it was run: as §2
[18] = Prodrug conversion in citrate-phosphate buffer at pH 4 assessed as half life of compound; format: physicochemical; how it was run: as §2
[19] = Prodrug conversion in citrate-phosphate buffer at pH 4 assessed as pseudo-first-order rate constant; format: physicochemical; how it was run: as §2
[20] = as §1; format: functional, cell-based; conditions: A2780/CP70, 120 h

Compound | Activity [1] | Activity [7] | t1/2 [13] | Drug metabolism [14] | Drug metabolism [16] | t1/2 [17] | t1/2 [18] | Drug metabolism [19] | Activity [2] | Activity [3] | IC50 [4] | IC50 [5] | Activity [6] | IC50 [8] | IC50 [9] | Activity [10] | IC50 [11] | IC50 [12] | Activity [4] | Ratio IC50 [15] | other results
N[C@@H](Cc1ccc(N(CCCl)CCCl)cc1)C(=O)O [MELPHALAN] | Active | Active | – | – | – | – | – | – | Active | Active | 3000 nM | 3000 nM | Active | 3000 nM | 3000 nM | Active | 3000 nM | 3000 nM | – | – | –
NC(=O)c1ncn2c(=O)n(CCCl)nnc12 | – | – | – | – | – | – | – | – | Active | Active | – | – | Active | – | – | Active | – | – | – | – | –

Continued, in another order:

Activity [1] | Activity [7] | t1/2 [13] | Drug metabolism [14] | Drug metabolism [16] | t1/2 [17] | t1/2 [18] | Drug metabolism [19] | Compound | Activity [2] | Activity [3] | IC50 [4] | IC50 [5] | Activity [6] | IC50 [8] | IC50 [9] | Activity [10] | IC50 [11] | IC50 [12] | Activity [4] | Ratio IC50 [15] | other results
Active | Active | 0.39 h | 15.2 ×10⁻⁵ /s | 49.5 ×10⁻⁵ /s | 1.27 h | 41.5 h | 0.5 ×10⁻⁵ /s | Cc1ccc(N(C)CCn2nnc3c(C(N)=O)ncn3c2=O)cc1 | Active | Active | – | – | Active | – | – | Active | – | – | Active | 2.8 | Activity [5]: Active; Activity [8]: Active; Activity [9]: Active; Activity [11]: Active; Activity [12]: Active
– | – | 0.42 h | 14 ×10⁻⁵ /s | 46.2 ×10⁻⁵ /s | 1.38 h | 253 h | 0.1 ×10⁻⁵ /s | Cn1nnc2c(C(N)=O)ncn2c1=O [TEMOZOLOMIDE] | – | Active | > 250000 nM | > 250000 nM | – | > 250000 nM | > 250000 nM | Active | > 250000 nM | > 250000 nM | – | >27 | IC50 [20]: > 250000 nM; IC50 ([6]; A2780, 120 h): > 250000 nM
Active | Active | 0.43 h | 14.4 ×10⁻⁵ /s | 45.1 ×10⁻⁵ /s | 1.33 h | 48.5 h | 0.4 ×10⁻⁵ /s | Cc1ccc(N(CCn2nnc3c(C(N)=O)ncn3c2=O)CCn2nnc3c(C(N)=O)ncn3c2=O)cc1 | Active | Active | – | – | Active | – | – | Active | – | – | Active | 5.8 | Activity [5]: Active; Activity [8]: Active; Activity [9]: Active; Activity [11]: Active; Activity [12]: Active
